“And” between values parts separate entries of the source, which are not always exact repeats. Identical values can stand only once.
Legend:
[1] = biological target: T1, Hsp70-Bag3 complex (Homo sapiens, UniProt P0DMV8); assay: CE-LIF screen / dose response for inhibition of the Hsp70-Bag3 interaction; assay type: binding; details: for classification from electropherogram (artifact): 20 μM compound; for hit in CE screen, reconfirmed with repurchased compound by DRC: primary screen 20 μM, repurchased compound dose response
Procedure, shortened: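 Incubated ≥15 min at ambient temperature with dry-spotted compound; unlabelled Hsp70 as positive control. Coated capillary, 10 cm, 25 °C, pH 7.5 phosphate/Tween buffer, 500 V/cm. LIF bound/free peak-area ratio; screen hits ≥3 SD.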

[2] = biological target: T1, Hsp70-Bag3 complex; assay: Flow cytometry protein interaction assay; assay type: binding; details: for cross-test of CE hit by DRC in FCPIA: repurchased compound, dose response; for result in original FCPIA screen: single concentration 20 μM, hit = inhibition ≥ 3 SD from negative controls
Procedure, shortened: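 Biotinylated Hsp70 was immobilised on streptavidin polystyrene beads for 1 h, then mixed with Alexa Fluor 488-labelled Bag3 (30 nM final) and compound or DMSO. Unlabelled Hsp70 served as positive control. After 15 min, median bead-associated fluorescence was read by flow cytometry. Screen used 20 μM; hits ≥3 SD from negative controls.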

[3] = system: Hsp70; details: cited from earlier work
[4] = 0.5 μM Hsp70–488 and 0.5 μM Bag3

T1 sequence (P0DMV8 whole entry, one chain of several): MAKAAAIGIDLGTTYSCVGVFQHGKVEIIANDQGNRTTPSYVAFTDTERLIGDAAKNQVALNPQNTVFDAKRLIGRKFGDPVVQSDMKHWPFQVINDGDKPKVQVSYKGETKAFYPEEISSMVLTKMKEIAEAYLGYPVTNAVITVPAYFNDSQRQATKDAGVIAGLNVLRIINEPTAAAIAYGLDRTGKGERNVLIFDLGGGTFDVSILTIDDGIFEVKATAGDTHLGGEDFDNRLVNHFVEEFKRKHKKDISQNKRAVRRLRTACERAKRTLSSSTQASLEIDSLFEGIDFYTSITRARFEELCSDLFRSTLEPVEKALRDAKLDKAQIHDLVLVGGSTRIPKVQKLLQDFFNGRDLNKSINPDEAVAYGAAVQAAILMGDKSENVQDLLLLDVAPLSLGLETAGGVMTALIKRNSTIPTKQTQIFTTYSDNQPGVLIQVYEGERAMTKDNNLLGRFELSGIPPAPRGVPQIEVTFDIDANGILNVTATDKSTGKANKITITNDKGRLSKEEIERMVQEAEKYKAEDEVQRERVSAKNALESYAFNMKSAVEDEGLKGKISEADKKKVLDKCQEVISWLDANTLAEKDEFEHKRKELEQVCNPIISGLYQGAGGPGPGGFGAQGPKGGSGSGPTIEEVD

Compound | classification from electropherogram (artifact) [1, 4] | hit in CE screen, reconfirmed with repurchased compound by DRC [1] | cross-test of CE hit by DRC in FCPIA [2] | result in original FCPIA screen [2] | also measured
O=C(O[C@@H]1Cc2c(O)cc(O)cc2O[C@@H]1c1cc(O)c(O)c(O)c1)c1cc(O)c(O)c(O)c1 [Epigallocatechin gallate] |  |  |  |  | classification from electropherogram ([1]; 15 μM compound, 0.5 μM Hsp70–488 and 0.5 μM Bag3): confirmed PPI inhibitor
O=C(O)CN(CC(=O)O)Cc1cc2c(cc1O)Oc1cc(O)c(CN(CC(=O)O)CC(=O)O)cc1C21OC(=O)c2ccccc21 [calcein] | identified as a fluorescent compound that interferes with detection of free Hsp70–488 |  |  |  | 
CC1=C(O)C(=O)C=C2C1=CC=C1[C@@]2(C)CC[C@@]2(C)[C@@H]3C[C@](C)(C(=O)O)CC[C@]3(C)CC[C@]12C [celastrol] |  | found by CE | reconfirmed by FCPIA | missed in the original FCPIA screen | 
Oc1cc2c(cc1O)C1c3ccc(O)c(O)c3OCC1(O)C2 (centres unmarked) [haematoxylin] | identified as an aggregator |  |  |  | 
O=c1c(O)c(-c2cc(O)c(O)c(O)c2)oc2cc(O)cc(O)c12 [myricetin] |  | found by CE | reconfirmed by FCPIA | missed in the original FCPIA screen | known modulator of Hsp70 [3]: known modulators of Hsp70
unlabeled Hsp70: unlabeled recombinant human Hsp70 (HSPA1) used as competitor and positive control |  |  |  |  | IC50 (decrease of bound to free peak area ratio) ([1]; 0.5 μM Hsp70–488 and 0.5 μM Bag3 with increasing unlabeled Hsp70): 240 ± 3 nM and 240 nM
